Source: ChEMBL document CHEMBL3769315 (J Med Chem, 2016)
Values after ≈ are worked out from the molar mass of the structure shown.

Key:
Hepatitis C virus [1] = assay: microbe, parasite or virus in culture; assay type: functional, organism-based, Hepacivirus hominis; conditions: JFH-1, Huh-7.5.1, 48 h
[2] = Cytotoxicity against human Huh7.5.1 cells assessed as ATP level by luminescence analysis; conditions: huh-7
HepG2 = assay: Cytotoxicity against human HepG2 cells assessed as ATP level by luminescence analysis
Hepatitis C virus [3] = assay: microbe, parasite or virus in culture; assay type: functional, Hepacivirus hominis; conditions: Huh-7, 48 h
Hepatitis C virus [4] = assay: Antiviral activity against HCV genotype 1a pseudoparticle infected in human Huh7.5.1 cells assessed as inhibition of virus entry at 10 uM after 4 hrs by luciferase reporter gene assay; assay type: functional, Hepacivirus hominis; conditions: subtype 1a, Huh-7, 4 h
Hepatitis C virus [5] = assay: Antiviral activity against HCV genotype 1b pseudoparticle infected in human Huh7.5.1 cells assessed as inhibition of virus entry at 10 uM after 4 hrs by luciferase reporter gene assay; assay type: functional, Hepacivirus hominis; conditions: Huh-7, 4 h
Murine leukemia virus [6] = assay: Antiviral activity against Murine leukemia virus pseudoparticle infected in human Huh7.5.1 cells at 10 uM after 4 hrs by luciferase reporter gene assay; assay type: functional; conditions: Huh-7, 4 h
[7] = test system: Vesicular stomatitis virus; assay: Antiviral activity against Vesicular stomatitis virus G pseudoparticle infected in human Huh7.5.1 cells at 10 uM after 4 hrs by luciferase reporter gene assay; assay type: functional; conditions: Huh-7, 4 h
Hepatitis C virus [8] = assay: Antiviral activity against HCV genotype 2a assessed as inhibition of RNA replication at 10 uM by cell-based replicon assay; assay type: functional, Hepacivirus hominis
Method in brief: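 GT 2a subgenomic replicon cells were plated at 10^4/well and incubated overnight. They were then treated with compound (10 μM, or 3.2 or 1 μM for some compounds) for 48 h. Luciferase activity was read and expressed as % of DMSO.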

[9] = Solubility of compound in phosphate buffer at pH 7.4
[10] = AUClast in CD-1 mouse liver at 50 mg/kg, ip after 24 hrs by UPLC-MS/MS analysis; assay type: ADME, organism-based; design: dose 50 mg/kg, time < 24 hr, route intraperitoneal
[11] = AUCinfinity in CD-1 mouse plasma at 50 mg/kg, ip after 24 hrs by UPLC-MS/MS analysis; assay type: ADME, organism-based; design: dose 50 mg/kg, route intraperitoneal, time infinity
[12] = Cmax in CD-1 mouse liver at 50 mg/kg, ip after 24 hrs by UPLC-MS/MS analysis; assay type: ADME, organism-based; design: dose 50 mg/kg, route intraperitoneal
Hepatocyte = conditions: human, hepatocytes
histamine H1 receptor = histamine H1 receptor (Homo sapiens, UniProt P35367); assay: in vitro; conditions: PathHunter cells
Human alphaherpesvirus 1 = assay: microbe, parasite or virus in culture
Human betaherpesvirus 5 = assay: microbe, parasite or virus in culture
Vaccinia virus = assay: microbe, parasite or virus in culture; conditions: Orthopoxvirus vaccinia
Dengue virus = assay: microbe, parasite or virus in culture
Influenza A virus = assay: microbe, parasite or virus in culture; conditions: H1N1
[13] = test system: Respiratory syncytial virus; assay: microbe, parasite or virus in culture; conditions: human respiratory syncytial virus
SARS-CoV = assay: microbe, parasite or virus in culture; conditions: Severe acute respiratory syndrome-related coronavirus
Poliovirus 3 = assay: microbe, parasite or virus in culture; conditions: Enterovirus C
Rift Valley fever virus = assay: microbe, parasite or virus in culture
Tacaribe virus = assay: microbe, parasite or virus in culture; conditions: Mammarenavirus tacaribeense
[14] = test system: Venezuelan equine encephalitis virus; assay: microbe, parasite or virus in culture
Hepatitis B virus = assay: microbe, parasite or virus in culture
Hepatitis C virus [15] = assay: microbe, parasite or virus in culture
Liver microsome [16] = assay: Metabolic stability in rat liver microsomes assessed as half life by LC-MS/MS analysis in presence of NADPH
Liver microsome [17] = assay: Metabolic stability in human liver microsomes assessed as half life by LC-MS/MS analysis in presence of NADPH
[18] = Metabolic stability in mouse liver microsomes assessed as half life by LC-MS/MS analysis in presence of NADPH
Mus musculus = assay: Hepatotoxicity in CD-1 mouse serum assessed as ALT level at 10 mg/kg, ip by UPLC-MS/MS analysis; assay type: toxicity, organism-based; conditions: in vivo
Method in brief: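 ALT was measured in serum from the mouse PK study: male CD-1 mice, single 10 mg/kg i.p. dose in 10% PEG300 / 90% of 30% HP-β-CD, samples from 0.083 to 24 h. A vehicle-only dosing group served as control. Individual mice were plotted, with mean ± SEM.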

Liver = assay: Half life of compound in CD-1 mouse liver at 10 mg/kg, ip by UPLC-MS/MS analysis; assay type: ADME, organism-based; conditions: mouse, in vivo
Method in brief: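 Male CD-1 mice (~35 g) got a single i.p. dose of 10 mg/kg, prepared fresh at 2 mg/mL in 10% PEG300 / 90% of 30% HP-β-CD in water. Drug was measured by UPLC-MS/MS. Parameters came from noncompartmental analysis, with AUC by the linear trapezoidal method and liver/plasma ratios taken.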

Hepatitis C virus [19] = assay: Antiviral activity against HCV genotype 2a assessed as inhibition of RNA replication at 3.2 uM by cell-based replicon assay; assay type: functional, Hepacivirus hominis
Method in brief: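 GT 2a subgenomic HCV replicon cells were seeded at 10^4 cells/well and incubated overnight. They were then exposed to compound for 48 h, and replication was read by luciferase activity. Results are given as % of DMSO control.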

Hepatitis C virus [20] = assay: Antiviral activity against single rounded infectious HCV infected in human Huh7.5.1 cells assessed as viral level at 3.2 uM after 48 hrs by luciferase reporter gene assay; assay type: functional, Hepacivirus hominis; conditions: Huh-7, 48 h
Method in brief: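 Huh7.5.1 cells (10^4 cells/well, overnight) were infected with single-round infectious HCV (HCVsc) in the presence of compound. Viral level was measured by luciferase after 48 h and expressed as % of DMSO control. The assay reports inhibition of early stages before assembly.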

Hepatitis C virus [21] = assay: Antiviral activity against HCV genotype 1b pseudoparticle infected in human Huh7.5.1 cells assessed as inhibition of virus entry at 3.2 uM after 4 hrs by luciferase reporter gene assay; assay type: functional, Hepacivirus hominis; conditions: Huh-7, 4 h
Method in brief: (§1)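 Huh7.5.1 cells seeded at 10^4 cells/well, cultured overnight, then infected for 4 h with pseudoparticles (HCVpp GT 1a or 1b, MLVpp, VSV-Gpp) while compound was present. Cells were washed and cultured 48 h, then a luciferase read-out was taken. Values are expressed as % of DMSO control. Cyclosporin A 10 μM and bafilomycin A1 10 nM were run in parallel.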

Hepatitis C virus [22] = assay: Antiviral activity against HCV genotype 1a pseudoparticle infected in human Huh7.5.1 cells assessed as inhibition of virus entry at 3.2 uM after 4 hrs by luciferase reporter gene assay; assay type: functional, Hepacivirus hominis; conditions: subtype 1a, Huh-7, 4 h
Method in brief: as §1

Murine leukemia virus [23] = assay: Antiviral activity against Murine leukemia virus pseudoparticle infected in human Huh7.5.1 cells at 3.2 uM after 4 hrs by luciferase reporter gene assay; assay type: functional; conditions: Huh-7, 4 h
Method in brief: as §1

[24] = test system: Vesicular stomatitis virus; assay: Antiviral activity against Vesicular stomatitis virus G pseudoparticle infected in human Huh7.5.1 cells at 3.2 uM after 4 hrs by luciferase reporter gene assay; assay type: functional; conditions: Huh-7, 4 h
Method in brief: as §1

in vitro = conditions: human, Huh7.5.1 cells and HepG2 cells

Chain of histamine H1 receptor (P35367 whole entry): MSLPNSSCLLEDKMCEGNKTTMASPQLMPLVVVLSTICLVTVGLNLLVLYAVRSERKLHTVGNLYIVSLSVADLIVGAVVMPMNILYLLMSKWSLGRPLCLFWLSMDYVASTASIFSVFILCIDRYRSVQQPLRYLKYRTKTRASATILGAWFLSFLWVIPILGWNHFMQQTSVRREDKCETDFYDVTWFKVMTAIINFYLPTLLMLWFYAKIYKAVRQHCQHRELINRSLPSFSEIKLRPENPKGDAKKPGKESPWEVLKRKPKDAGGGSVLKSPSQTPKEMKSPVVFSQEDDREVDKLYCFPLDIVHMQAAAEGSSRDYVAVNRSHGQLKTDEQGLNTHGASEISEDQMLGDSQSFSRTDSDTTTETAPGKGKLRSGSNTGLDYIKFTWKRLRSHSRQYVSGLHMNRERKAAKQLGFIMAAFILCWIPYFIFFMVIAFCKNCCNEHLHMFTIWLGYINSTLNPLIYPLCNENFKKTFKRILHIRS

CN1CCN([C@@H](c2ccccc2)c2ccc(Cl)cc2)CC1
EC50 (Hepatitis C virus [1]): 240 nM | CC50 [2]: 33400 nM | CC50 (HepG2): 32300 nM | inhibition at 10 µM (Hepatitis C virus [3]): 2.1% | inhibition at 10 µM (Hepatitis C virus [4]): 107% | inhibition at 10 µM (Hepatitis C virus [5]): 116% | inhibition at 10 µM (Murine leukemia virus [6]): 103% | inhibition at 10 µM [7]: 120% | inhibition at 10 µM (Hepatitis C virus [8]): 101% | solubility kinetic [9]: 29.3 µg/mL (≈ 97.4 µM) | AUC(0-t) at 24 h [10]: 1310 µM·h | AUC(0-inf) [11]: 48.9 µM·h | Cmax [12]: 436 µM | CC50 (Hepatocyte): > 31600 nM | inhibition at 2 h, 0.01 µM (histamine H1 receptor): 49.5%

CCN1CCN([C@@H](c2ccccc2)c2ccc(Cl)cc2)CC1
CC50 [2]: 40000 nM | CC50 (HepG2): 68900 nM | inhibition at 10 µM (Hepatitis C virus [3]): 2% | solubility kinetic [9]: 12.3 µg/mL (≈ 39.1 µM) | inhibition at 2 h, 0.01 µM (histamine H1 receptor): 60.7% | EC50 (Human alphaherpesvirus 1): ≥ 1000 nM | EC50 (Human betaherpesvirus 5): ≥ 1000 nM | EC50 (Vaccinia virus): ≥ 1000 nM | EC50 (Dengue virus): ≥ 1000 nM | EC50 (Influenza A virus): ≥ 1000 nM | EC50 [13]: ≥ 1000 nM | EC50 (SARS-CoV): ≥ 1000 nM | EC50 (Poliovirus 3): ≥ 1000 nM | EC50 (Rift Valley fever virus): ≥ 1000 nM | EC50 (Tacaribe virus): ≥ 1000 nM | EC50 [14]: ≥ 1000 nM | EC50 (Hepatitis B virus): ≥ 1000 nM | EC50 (Hepatitis C virus [15]): ≥ 1000 nM

CN1CCN(C(c2ccc(Cl)cc2)c2ccc(Cl)cc2)CC1
t1/2 (Liver microsome [16]): 26 min | inhibition at 10 µM (Hepatitis C virus [3]): 12.4% | inhibition at 10 µM (Hepatitis C virus [4]): 76.2% | inhibition at 10 µM (Hepatitis C virus [5]): 91.9% | inhibition at 10 µM (Murine leukemia virus [6]): 116% | inhibition at 10 µM [7]: 119% | inhibition at 10 µM (Hepatitis C virus [8]): 112% | t1/2 (Liver microsome [17]): > 120 min | t1/2 [18]: 91 min | solubility kinetic [9]: > 49 µg/mL | Activity (Mus musculus): 80 U/L | t1/2 (Liver): 510 min | inhibition at 2 h, 0.01 µM (histamine H1 receptor): 18.5%

NCCOCCN1CCN(C(c2ccccc2)c2ccc(Cl)cc2)CC1 (racemic)
inhibition at 3.2 µM (Hepatitis C virus [19]): 149% | inhibition at 3.2 µM (Hepatitis C virus [20]): 6.9% | inhibition at 3.2 µM (Hepatitis C virus [21]): 37.2% | inhibition at 3.2 µM (Hepatitis C virus [22]): 19.4% | inhibition at 3.2 µM (Murine leukemia virus [23]): 107% | inhibition at 3.2 µM [24]: 93.1% | EC50 (Hepatitis C virus [1]): 7.2 nM | CC50 [2]: 8180 nM | t1/2 (Liver microsome [16]): 12.2 min | CC50 (HepG2): 6170 nM | inhibition at 10 µM (Hepatitis C virus [3]): 6.9% | t1/2 (Liver microsome [17]): 26.3 min | t1/2 [18]: 25 min | solubility kinetic [9]: 44.3 µg/mL (≈ 118 µM) | CC50 (Hepatocyte): 8980 nM | selectivity ratio (in vitro): < 1.8 | inhibition at 2 h, 0.01 µM (histamine H1 receptor): 21.5%
